Test results as given in ChEMBL document CHEMBL5131524, “Design and Synthesis of Tranylcypromine-Derived LSD1 Inhibitors with Improved hERG and Microsomal Stability Profiles” (ACS Med Chem Lett, 2022).

Legend:
[1] = Metabolic stability in mouse liver microsomes assessed as compound remaining and measured after 60 mins in presence of beta-NADPH by liquid chromatography tandem mass spectrometry analysis; assay type: ADME, Microsome; conditions: read-out: Stability
Method in brief: (§1)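 Percent of compound remaining after 60 min incubation with liver microsomes of each species (human, rat, mouse). Values are the mean of three independent experiments.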

[2] = Metabolic stability in rat liver microsomes assessed as compound remaining and measured after 60 mins in presence of beta-NADPH by liquid chromatography tandem mass spectrometry analysis; assay type: ADME, Microsome; conditions: read-out: Stability; method in brief: as §1
[3] = biological target: T1, Amine oxidase [flavin-containing] A (Homo sapiens, UniProt P21397); assay: Inhibition of MAO-A (unknown origin) using tyramine as substrate and measured after 10 mins by peroxidase-coupled reaction method
T1 sequence (P21397 whole entry): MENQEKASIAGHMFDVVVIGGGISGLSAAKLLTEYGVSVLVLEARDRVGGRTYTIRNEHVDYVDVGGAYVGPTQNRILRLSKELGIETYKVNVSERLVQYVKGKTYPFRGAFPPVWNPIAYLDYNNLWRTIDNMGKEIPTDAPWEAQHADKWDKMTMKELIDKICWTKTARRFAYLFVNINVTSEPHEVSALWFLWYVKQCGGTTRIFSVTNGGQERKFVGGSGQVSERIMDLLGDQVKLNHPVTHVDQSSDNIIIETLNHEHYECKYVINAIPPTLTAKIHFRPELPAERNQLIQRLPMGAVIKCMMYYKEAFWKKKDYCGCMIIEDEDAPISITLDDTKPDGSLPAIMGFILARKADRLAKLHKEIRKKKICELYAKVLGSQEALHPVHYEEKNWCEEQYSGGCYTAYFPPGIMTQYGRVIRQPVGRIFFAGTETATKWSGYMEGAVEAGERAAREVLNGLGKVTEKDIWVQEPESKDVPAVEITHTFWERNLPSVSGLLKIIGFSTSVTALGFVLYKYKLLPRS

[4] = biological target: T2, Amine oxidase [flavin-containing] B (Homo sapiens, UniProt P27338); assay: Inhibition of MAO-B (unknown origin) using tyramine as substrate and measured after 10 mins by peroxidase-coupled reaction method
T2 sequence (P27338 whole entry): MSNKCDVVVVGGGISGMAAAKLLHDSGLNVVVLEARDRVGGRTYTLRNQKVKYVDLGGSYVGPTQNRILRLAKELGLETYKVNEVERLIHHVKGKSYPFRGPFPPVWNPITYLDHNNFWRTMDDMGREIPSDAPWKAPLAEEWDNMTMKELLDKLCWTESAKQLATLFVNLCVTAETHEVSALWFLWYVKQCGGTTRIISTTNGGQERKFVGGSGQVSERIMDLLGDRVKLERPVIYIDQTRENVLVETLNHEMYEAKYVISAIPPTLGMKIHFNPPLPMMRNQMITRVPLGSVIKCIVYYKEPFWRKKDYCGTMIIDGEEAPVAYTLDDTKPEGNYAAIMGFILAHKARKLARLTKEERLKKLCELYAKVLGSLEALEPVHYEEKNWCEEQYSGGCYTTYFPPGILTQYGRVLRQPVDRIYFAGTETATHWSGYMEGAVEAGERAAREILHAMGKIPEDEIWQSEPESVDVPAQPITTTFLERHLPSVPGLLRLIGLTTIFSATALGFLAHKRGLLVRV

[5] = Metabolic stability in human liver microsomes assessed as compound remaining and measured after 60 mins in presence of beta-NADPH by liquid chromatography tandem mass spectrometry analysis; assay type: ADME, Microsome; conditions: read-out: Stability; method in brief: as §1
[6] = biological target: hERG (KCNH2) (Homo sapiens, UniProt Q12809); assay: Inhibition of human ERG expressed in human HEK293 cells at 10 uM for 2 mins by whole-cell patch-clamp system; assay type: toxicity, cell-based; conditions: HEK293 cells expressing human ERG
Method in brief: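 hERG inhibition was measured by automated patch clamp in HEK293 cells expressing hERG. Values are the mean of three independent experiments.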

[7] = Tmax in ICR mouse serum at 10 mg/kg, ip; assay type: ADME, organism-based
Method in brief: (§2)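 Single intraperitoneal injection, 10 mg/5 mL per kilogram, to male ICR mice aged eight weeks (n = 3). Serum concentration–time profiles were measured, giving AUC0–∞ […], Cmax, Tmax and serum half-life.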

[8] = Half life in ICR mouse serum at 10 mg/kg, ip; assay type: ADME, organism-based; method in brief: as §2
[9] = AUC (0-infinity) in ICR mouse at 10 mg/kg, ip; assay type: ADME, organism-based; parameters: time infinity, dose 10 mg/kg, route ip; conditions: in vivo; method in brief: as §2
[10] = Cmax in ICR mouse serum at 10 mg/kg, ip; assay type: ADME, organism-based; parameters: dose 10 mg/kg, route ip; method in brief: as §2

Chain of hERG (KCNH2) (Q12809 whole entry): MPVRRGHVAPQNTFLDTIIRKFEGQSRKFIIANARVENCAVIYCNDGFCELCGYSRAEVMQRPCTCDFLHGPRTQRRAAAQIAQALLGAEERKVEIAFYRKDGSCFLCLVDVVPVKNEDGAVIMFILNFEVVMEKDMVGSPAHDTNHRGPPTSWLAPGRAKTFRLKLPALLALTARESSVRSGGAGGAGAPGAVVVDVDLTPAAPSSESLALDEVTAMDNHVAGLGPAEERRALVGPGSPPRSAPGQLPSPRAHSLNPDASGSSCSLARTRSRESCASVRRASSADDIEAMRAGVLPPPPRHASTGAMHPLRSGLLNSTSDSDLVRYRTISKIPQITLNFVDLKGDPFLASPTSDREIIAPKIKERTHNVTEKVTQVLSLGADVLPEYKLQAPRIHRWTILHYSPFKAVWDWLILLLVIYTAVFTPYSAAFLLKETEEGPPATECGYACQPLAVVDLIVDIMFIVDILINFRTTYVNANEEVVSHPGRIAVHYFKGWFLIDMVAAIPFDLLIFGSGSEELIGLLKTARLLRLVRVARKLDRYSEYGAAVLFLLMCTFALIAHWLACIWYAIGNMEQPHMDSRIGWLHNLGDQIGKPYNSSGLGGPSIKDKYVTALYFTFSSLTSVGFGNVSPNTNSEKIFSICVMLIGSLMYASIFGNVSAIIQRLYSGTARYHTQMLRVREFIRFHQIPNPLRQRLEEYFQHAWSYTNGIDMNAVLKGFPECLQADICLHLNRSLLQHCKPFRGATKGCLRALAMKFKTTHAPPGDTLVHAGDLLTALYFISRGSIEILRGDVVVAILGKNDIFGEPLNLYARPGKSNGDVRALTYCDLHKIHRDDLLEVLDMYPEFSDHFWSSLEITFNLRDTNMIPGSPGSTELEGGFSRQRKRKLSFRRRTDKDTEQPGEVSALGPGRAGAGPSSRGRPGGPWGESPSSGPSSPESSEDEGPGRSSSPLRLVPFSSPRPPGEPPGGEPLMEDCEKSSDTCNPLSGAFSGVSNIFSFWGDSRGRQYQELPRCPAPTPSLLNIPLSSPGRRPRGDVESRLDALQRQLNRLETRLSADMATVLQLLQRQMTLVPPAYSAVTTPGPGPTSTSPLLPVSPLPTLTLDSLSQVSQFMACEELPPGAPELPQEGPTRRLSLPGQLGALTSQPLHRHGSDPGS

| Compound | remaining at 1 h [1] [%] | remaining at 1 h [2] [%] | remaining at 1 h [5] [%] | inhibition at 2 min, 10 µM [6] [%] | further results |
| --- | --- | --- | --- | --- | --- |
| O=C(CN[C@@H]1C[C@H]1c1cc(F)cc(F)c1OCc1cccnc1F)N1CCC2(CCNC2)CC1 | 73 | 55 | 45 |  | Ki [3]: > 250 µM; Ki [4]: > 250 µM |
| COCCN1CCN(C(=O)CNC2CC2c2cc(F)cc(F)c2OCc2cnn(C)c2)CC1 (configuration not stated) |  |  |  | 14 |  |
| COCCN1CCN(C(=O)CNC2CC2c2cc(F)cc(F)c2OCc2ccccc2)CC1 (configuration not stated) |  |  |  | 50 |  |
| COCCN1CCN(C(=O)CNC2CC2c2cc(F)cc(F)c2OCCc2ccc(F)cc2)CC1 (configuration not stated) |  |  |  | > 100 |  |
| O=C(CNC1CC1c1cc(F)cc(F)c1OCc1cccnc1F)N1CCC(N2CC3CCC(C2)N3)CC1 (configuration not stated) | 25 | 24 | 0 | 23 |  |
| COCCN1CCN(C(=O)CNC2CC2c2cc(F)cc(F)c2OCc2cc[nH]n2)CC1 (configuration not stated) |  |  |  | 8 |  |
| O=C(CNC1CC1c1cc(F)cc(F)c1OCc1cccnc1F)N1CCC2(CCCN2)CC1 (configuration not stated) | 42 | 20 | 41 | 62 |  |
| COCCN1CCN(C(=O)CNC2CC2c2cc(F)cc(F)c2OCc2cccnc2F)CC1 (configuration not stated) |  |  |  | 21 |  |
| O=C(CNC1CC1c1cc(F)cc(F)c1OCc1cccnc1F)N1CCC2(CCNC2)CC1 (configuration not stated) | 73 | 56 | 44 | 10 |  |
| O=C(CNC1CC1c1cc(F)cc(F)c1OCc1cccnc1F)N1CCC(N2CC3CCC(C2)O3)CC1 (configuration not stated) | 0 | 0 | 0 | 32 |  |
| COCCN1CCN(C(=O)CNC2CC2c2cc(F)cc(F)c2OCc2ccnc(F)c2)CC1 (configuration not stated) |  |  |  | 46 |  |
| COCCN1CCN(C(=O)CNC2CC2c2cc(F)cc(F)c2OCCc2ccccc2)CC1 (configuration not stated) |  |  |  | 76 |  |
| O=C(CN[C@H]1C[C@@H]1c1cc(F)cc(F)c1OCc1cccnc1F)N1CCC2(CCNC2)CC1 | 62 | 62 | 38 |  | Tmax [7]: 30 min; half-life [8]: 234 min; Ki [3]: > 250 µM; AUC(0-inf) [9]: 5.09 µM·h; Ki [4]: > 250 µM; Cmax [10]: 3030 nM |
| CN1CCN(C(=O)CNC2CC2c2cc(F)cc(F)c2OCc2ccccc2)CC1 (racemic) |  |  |  | 51 | Tmax [7]: 15 min; half-life [8]: 57 min; AUC(0-inf) [9]: 0.98 µM·h; Cmax [10]: 960 nM |
